Data reported in paper PMC9653265 (Journal of medicinal chemistry, 2022).

Key:
P2X7R = conditions: cited from earlier work
mP2X4R = conditions: cited from earlier work
[1] = system: 45 receptors, channels, and transporters; test: PDSP off-target binding screen at 45 receptors, channels and transporters; conditions: at 10 μM
hP2X1R = target: T1, hP2X1R (Homo sapiens, UniProt P51575); test: cell-based; conditions: CHO-K1, read-out: hP2X1R % inhib.
T1 sequence (P51575 1-399): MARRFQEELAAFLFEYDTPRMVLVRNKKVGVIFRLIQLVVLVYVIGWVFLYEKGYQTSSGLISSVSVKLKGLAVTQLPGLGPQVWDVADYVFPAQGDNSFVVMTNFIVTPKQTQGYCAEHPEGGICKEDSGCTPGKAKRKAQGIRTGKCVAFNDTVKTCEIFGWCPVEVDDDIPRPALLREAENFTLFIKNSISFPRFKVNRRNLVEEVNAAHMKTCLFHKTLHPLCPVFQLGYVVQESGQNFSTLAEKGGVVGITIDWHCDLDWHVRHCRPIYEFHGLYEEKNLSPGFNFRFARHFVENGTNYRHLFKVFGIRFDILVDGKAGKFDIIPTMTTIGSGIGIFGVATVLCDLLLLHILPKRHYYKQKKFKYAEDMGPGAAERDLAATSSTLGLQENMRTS

[2] = system: mouse middle cerebral artery occlusion (MCAO) model of ischemic stroke; conditions: mice, 1 mg/kg/day × 3 days, administered 4 h after onset of stroke; cited from earlier work
[3] = system: mouse middle cerebral artery occlusion (MCAO) model of ischemic stroke; test: Rotarod test after MCAO; format: in vivo; conditions: middle-aged mice after MCAO; 4–40 rpm, 5 min; over 4 weeks
How it was run: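 Middle-aged male and female C57BL/6 mice underwent 60 min right MCAO. They received test compound or PBS by osmotic minipump for 3 days. Rotarod was done at baseline and on post-MCAO days 2, 7, 14, 21 and 28, 1 h after open-field testing. The rod accelerated 4–40 rpm over 5 min. Each mouse had two trials 30 min apart, and mean latency to fall (s) was used. Data are mean ± S.D.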

[4] = system: mouse middle cerebral artery occlusion (MCAO) model of ischemic stroke; test: Novel Object Recognition Task; format: in vivo; conditions: middle-aged mice, 4 weeks after MCAO; dose of 3 mg/kg; p < 0.05 vs Veh
[5] = system: mouse middle cerebral artery occlusion (MCAO) model of ischemic stroke; test: Open-field test after MCAO; format: in vivo; conditions: middle-aged mice after MCAO; vs vehicle; over 4 weeks
How it was run: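 The model used 60 min right MCAO in middle-aged male and female C57BL/6 mice. Test compound or PBS vehicle was infused by osmotic minipump for 3 days. Testing was at baseline and on post-MCAO days 2, 7, 14, 21 and 28. Mice started from a corner of a 16″ acrylic box and explored ~10 min. Total photobeam breaks and center-zone break percentage were recorded. This test preceded rotarod by 1 h. Data are mean ± S.D.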

[6] = system: primary human monocyte-derived macrophages; test: Calcium influx assay on human monocyte-derived macrophages; format: cell-based; conditions: ATP 50 μM, 15 min pretreatment
How it was run: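 Monocytes came from fresh whole blood of healthy donors. They were matured 5–7 days in RPMI with GM-CSF (5 ng/mL), then seeded at 10^4 cells/dish for ≥24 h. Cells were loaded with Calbryte 590 AM for 60 min in HBSS/HEPES and washed. They were pretreated 15 min with test compound (0, 0.1, 0.3, 0.6, 1, 3 μM), then stimulated with ATP 50 μM. Confocal images were taken every 6 s for up to 4 min, and peak Ca2+ amplitude was quantified.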

[7] = system: mouse middle cerebral artery occlusion (MCAO) model of ischemic stroke; test: MCAO ischemic stroke model, cerebral infarct volume; format: in vivo
[8] = young adult male mice (8–12 weeks), doses of 1.5 and 3.0 mg/kg/day × 3 days continuous infusion (Alzet minipump), 3 days after stroke, vs Veh
[9] = young adult male mice, 5 mg/kg/day × 3 days continuous infusion, 3 days after stroke, vs Veh

## O=C1CC(=O)N(c2cccc(-c3noc(=S)[n-]3)c2)c2ccc3ccccc3c2N1.[Na+] [Compound 5, 5-(3-(5-Thioxo-4,5-dihydro-1,2,4-oxadiazol-3-yl)phenyl)-1,5-dihydro-2H-naphtho[1,2-b][1,4]diazepine-2,4(3H)-dione]
P2X7R
  activity at the P2X7R: inactive
mP2X4R
  potency in blocking mP2X4R effects in vitro compared with hP2X4R: as potent
[1]
  off-target binding at 45 receptors, channels, and transporters: no significant interactions

## O=C1CC(=O)N(c2cccc(-c3noc(=S)[nH]3)n2)c2ccc3ccccc3c2N1 [Compound 21v, 5-(6-(5-Thioxo-4,5-dihydro-1,2,4-oxadiazol-3-yl)pyridin-2-yl)-1,5-dihydro-2H-naphtho[1,2-b][1,4]diazepine-2,4(3H)-dione]
hP2X1R
  inhibition at 30 µM: ≤ 31%

## CC(=O)NCc1ccc2ccc3c(c2c1)NC(=O)CC(=O)N3c1cccc(-c2noc(=S)[nH]2)c1 [Compound 21i, N-((2,4-Dioxo-5-(3-(5-thioxo-4,5-dihydro-1,2,4-oxadiazol-3-yl)-phenyl)-2,3,4,5-tetrahydro-1H-naphtho[1,2-b][1,4]diazepin-10-yl)-methyl)acetamide]
hP2X1R
  inhibition at 30 µM: ≤ 31%

## O=C1CN=C(c2cccc(Br)c2)c2oc3ccccc3c2N1 [Compound 3, 5-(3-bromophenyl)-1,3-dihydro-2H-benzofuro[3,2-e][1,4]diazepin-2-one]
[2]
  stroke infarct size: reduced

## CCN(CC)CC.O=C1CC(=O)N(c2ccnc(-c3noc(=S)[nH]3)c2)c2ccc3ccccc3c2N1 [Compound 21u, 5-(2-(5-Thioxo-4,5-dihydro-1,2,4-oxadiazol-3-yl)pyridin-4-yl)-1,5-dihydro-2H-naphtho[1,2-b][1,4]diazepine-2,4(3H)-dione]
[3]
  motor coordination and balance (rotarod): did not improve
[4]
  learning and memory function (NORT): significant retention of memory
[5]
  total exploratory behavior (total beam breaks, open-field task): did not show any differences
[6]; HMDM of healthy subjects
  inhibition of ATP-induced increase in calcium influx: dose-dependent (0–3 μM) inhibition
[6]; vs ATP only
  doses giving a significant decrease of the peak Ca2+ amplitude: ≥ 0.6 µM
[7]; neuroprotective and neuro-rehabilitative properties
  effective dose in murine MCAO ischemic stroke model: 1.5 mg/kg
[7]; [8]
  cortical infarct volume: significantly reduced
  total hemispheric infarct volume: significantly reduced

## CCN(CC)CC.O=C1CC(=O)N(c2cccc(-c3noc(=S)[nH]3)c2)c2cc(Br)c3ccccc3c2N1 [Compound 21d, 7-Bromo-5-(3-(5-thioxo-4,5-dihydro-1,2,4-oxadiazol-3-yl)-phenyl)-1,5-dihydro-2H-naphtho[1,2-b][1,4]diazepine-2,4(3H)-dione]
[1]
  off-target binding at 45 receptors, channels, and transporters: no significant interactions

## Cc1ccc2c3c(ccc2c1)N(c1cccc(-c2noc(=S)[n-]2)c1)C(=O)CC(=O)N3.[Na+] [Compound 22c]
[1]
  off-target binding at 45 receptors, channels, and transporters: no significant interactions
[7]; [9]
  cortical infarct volume: not significant
  striatal infarct volume: not significant
  total hemispheric infarct volume: moderate but significant decrease
